From PubChem BioAssay
GASC-1 inh: human JMJD2C demethylase inhibition; actives 0.069% (n = 330,000); inhibition, % at 2.35 µM; GST-JMJD2C(1-420) H3K9me3 demethylation, DELFIA europium;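 active = more than half of a compound's replicate wells show inhibition beyond 50%, single wells judged on their own value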;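 note: signal counts dimethyl H3K9 product captured on neutravidin plate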
T cruzi inh: T. cruzi replication inhibition | T. cruzi beta-gal in NIH3T3, luminescence, 90 h | inhibition, % (test concentration not listed) | actives 1.4% (n = 300,000) | AID 1885;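 active = mean inhibition across valid replicates above about 55%, limit read from the data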;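 note: signal also drops with host cell toxicity which is not excluded here; higher percent means less beta-gal luminescence so fewer parasites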
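System: Mouse NIH/3T3 fibroblasts infected with β-gal-expressing T. cruzi Tulahuen C4 | Quantity: NIH/3T3 cells, 5,000 per well | Reagent: 5000 reporter trypomastigotes per well | Dosing: Compound pinned at 50 nL/well, DMSO | Schedule: 3 h host attachment, then at least 90 h co-culture | Detection: GalScreen luminescence, 60 min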
PP5 inh: PP5 (human) phosphatase inhibition; P53041; purified PP5c, OMFP substrate fluorescence; inhibition, % at 6.7 µM; actives 0.18% (n = 320,000);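 active = inhibition above the campaign's mean inhibition across all tested compounds plus 3 SD, cut at about 9.5% in these data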
p-CIP stab down: p/CIP protein destabilization. Q05BA5. F442A p/CIP-EGFP cells, EGFP fluorescence, 16 h. decrease of EGFP signal, % at 10 µM. actives 0.01% (n = 290,000). AID 1984;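 active = EGFP signal decrease of at least 30% at 10 µM or well 3 SD below plate mean, unless failing retest; inactive = the rest, including hits failing retest or dose response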
Fh CTSL1 inh: counter-screen for PFM18AAP inhibitors: inhibitors of F. hepatica cathepsin L1; recombinant F. hepatica cathepsin L1, Z-Leu-Arg-MCA fluorescence; inhibition, % at 5.96 µM; actives 0.49% (n = 300,000); AID 1906;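 active = inhibition above the mean of all tested compounds plus 3 SD, set per screening campaign, cut at about 17% in these data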
Cardio protect: myocardial damage modulation in H9c2 cells | protection from H2O2 cell death, % at 20 µM | actives 0.63% (n = 360,000) | H9c2 cardiomyocytes, H2O2 injury protection, ATPLite, 2 h;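 active = compounds giving at least 50% protection of heart cells from peroxide-induced death in the single-dose screen, raw or plate-pattern-corrected value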
Each line names hits and unclear results; the compound was inactive in the other large screens. The list is not random: actives were taken first. Their share in the collection is about 2.4%.

NC(=O)C1=C(c2ccccc2)c2ccccc2C1=O	Cardio protect 55.1 (no result: GASC-1 inh, T cruzi inh, PP5 inh, p-CIP stab down, Fh CTSL1 inh)
CN1CCN(C(c2ccc(C(F)(F)F)cc2)c2ccc3cccnc3c2O)CC1 (stereo not drawn)	T cruzi inh 71 (no result: Cardio protect)
COc1ccc(CNCCC(c2ccc(OC(C)C)cc2)C(C)C)cc1OC (stereo not drawn)	T cruzi inh 72.8
Cc1nc(SCC(=O)N2CCN(c3ccccc3)CC2)c2oc3ccccc3c2n1	Cardio protect 74.5
O=C(C[n+]1ccccc1)N/N=C/c1cc(Br)cc(Br)c1O	none
CN(Cc1ccc(F)cc1)C(=O)C(Cc1ccccc1)NC(=O)c1ccccc1 (stereo not drawn)	none (no result: p-CIP stab down)
CCOC(=O)N1CCN(c2cc(N3CCN(CC)CC3)c(F)cc2[N+](=O)[O-])CC1C (stereo not drawn)	T cruzi inh 60
O=C(Nc1nc(-c2ccccn2)cs1)c1cccc(-n2cnnn2)c1	T cruzi inh 62.8, Cardio protect 67.8
COc1cccc(NC(=O)CCN2C(=O)C3CC=CCC3C2=O)c1 (stereo not drawn)	none
COc1cccc(CN2CCNC(=O)C2CC(=O)NCC2CCOCC2)c1 (stereo not drawn)	none
CCCc1sc(N/N=C/c2ccccn2)nc1-c1ccc(F)cc1	T cruzi inh 55
Cc1cn(C2CCCCC2)c(=O)n(-c2ccccc2)c1=O	none (no result: GASC-1 inh, T cruzi inh, PP5 inh, p-CIP stab down, Fh CTSL1 inh)
O=c1[nH]c(N2CCN(c3ccccc3)CC2)nc2c1CCC2	Cardio protect 51
CCc1cc(C(=O)N/N=C/c2ccc(O)cc2O)c2ccccc2n1	Cardio protect 53
O=C(CNC(=O)C1COc2ccccc2O1)N/N=C/c1ccc(O)cc1O (stereo not drawn)	Cardio protect 63
Cc1nc2c(c(=O)n1CCC1=CCCCC1)c1nc3ccccc3nc1n2/N=C/c1ccccc1	Cardio protect 109.2
COc1ccc(Nc2nc(NCc3ccco3)nc(N/N=C/c3ccc(O)cc3)n2)cc1	Cardio protect 51.3
CCOC(=O)[C@@H]1[C@H]2COc3ccc(Br)cc3[C@@H]2N2C(=O)N(c3ccc(OC)cc3)C(=O)[C@@]12C	none (no result: T cruzi inh, PP5 inh, p-CIP stab down, Fh CTSL1 inh)
CC1(C(=O)NS(=O)(=O)c2ccccc2Cl)CCN1C(=O)Cc1cccc2ccccc12 (stereo not drawn)	none (no result: GASC-1 inh, T cruzi inh, PP5 inh, p-CIP stab down, Fh CTSL1 inh)
CCOC(=O)N1CCN(c2ccc(F)cc2[N+](=O)[O-])CC1	none
O=C(CNC(=O)c1ccc(F)cc1)N/N=C/c1cc(Br)ccc1OC(=O)/C=C/c1ccco1	Cardio protect 80.5
O=C1C2CC=C(Cl)CC2C(=O)N1CCCCCCN1C(=O)C2CC=C(Cl)CC2C1=O (stereo not drawn)	Fh CTSL1 inh 42
Cc1cc(C)c(S(=O)(=O)N2CCN(C(=O)c3cc(=O)[nH]c4ccccc34)CC2)c(C)c1	Cardio protect 63 (no result: T cruzi inh, p-CIP stab down, Fh CTSL1 inh)
O=C(CNC(=O)c1nc[nH]c1C(=O)NCc1ccccc1)OCc1ccccc1	Cardio protect 102.7
Cc1ccc(C(=O)Nc2ccccn2)cc1S(=O)(=O)N1CCOCC1	none (no result: p-CIP stab down)
CNc1ncnc2c1ncn2[C@H]1CN(Cc2cccc3ccccc23)C[C@@H](CO)O1	none (no result: GASC-1 inh, T cruzi inh, PP5 inh, p-CIP stab down, Fh CTSL1 inh)
COc1cc(NC(=O)COC(=O)/C=C/c2c(C)nn(-c3ccc(F)cc3)c2Cl)cc(OC)c1	T cruzi inh 60
Cc1ccccc1N=Cc1cc2c(cc1[N+](=O)[O-])OCO2	Cardio protect 62.0
COc1ccc2[nH]c3c(=O)n(CCc4ccccc4)cnc3c2c1	none
CC(=O)c1c2c3c(cccc3n(C)c1=O)C(=O)c1ccccc1-2	none (no result: Cardio protect)
O=C(CCC1CCCN(Cc2cccc3c2OCO3)C1)NCc1ccc(F)c(F)c1 (stereo not drawn)	T cruzi inh 62
CCOC(=O)c1c(NC(=O)COC(=O)c2ccc(O)cc2)sc(C(=O)N(C)C)c1C	Cardio protect 63
CSc1cccc(NC(=S)N(Cc2ccccc2)Cc2cccnc2)c1	T cruzi inh 83
COCCN(C(=O)COC(=O)c1sccc1C)c1c(N)n(Cc2ccccc2)c(=O)[nH]c1=O	none
O=c1c2ccccc2sn1-c1ccc(S(=O)(=O)N2CCCC2)cc1	T cruzi inh 62.6
Cc1ccccc1OCC(=O)N/N=C/c1cc2ccccc2nc1Cl	none
COC(=O)[C@@H]1CC[C@H](C)[C@@H](c2ccc(C)cc2)N1C(=O)c1ccc(/C=N/O[C@@H](C)c2cn([C@H](CO)Cc3ccccc3)nn2)cc1	T cruzi inh 61.8 (no result: Cardio protect)
Cc1[nH]c2ccc(-c3nnc(SCC(=O)N4CCCc5ccccc54)o3)cc2c1C	T cruzi inh 78.9
CN1C(c2ccccc2)CC(=NO)CC1c1ccccc1 (stereo not drawn)	none
O=[N+]([O-])c1ccc(COc2cccc(CN3CCOCC3)c2)cc1	none (no result: GASC-1 inh, T cruzi inh, PP5 inh, p-CIP stab down, Fh CTSL1 inh)
COc1ccc(CN2CCN(Cc3ccc(CO)o3)CC2CCO)cc1C (stereo not drawn)	none
CC(C)(C)OC(=O)NCc1ccc(CNC(=O)c2[nH]cnc2C(=O)NCC(=O)OCc2ccccc2)cc1	none
Cn1nc(C(=O)NC2CCCCC2)c2c1-c1ccccc1S(=O)(=O)C2	none
c1ccc(-c2csc(Nc3nc(N4CCOCC4)nc(N4CCOCC4)n3)n2)cc1	T cruzi inh 60.9
O=S(=O)(Cc1ccccc1)NCC1CCCN(Cc2ccc3nonc3c2)C1 (stereo not drawn)	none
O=[N+]([O-])c1cc(Br)c(OCc2nnc(-c3ccccc3)o2)c(Br)c1	T cruzi inh 67.2
CCOc1ncccc1C(=O)Nc1cccc(-c2nc3cccnc3s2)c1	Cardio protect 64.2
COc1ccccc1CCN1CCCC(CN(C)C(=O)CCC(N)=O)C1 (stereo not drawn)	none
CCNC(=O)/C(C#N)=C/c1c(N(Cc2ccccc2)Cc2ccccc2)nc2ccccn2c1=O	Cardio protect 73.1
COc1ccc(N2CCN(C(=O)CSc3nnc(-c4ccco4)n3C)CC2)cc1	GASC-1 inh 64.1 (no result: Cardio protect)
Cc1ccccc1NC(=O)C(C)OC(=O)C1CCCO1 (stereo not drawn)	none (no result: GASC-1 inh, T cruzi inh, PP5 inh, p-CIP stab down, Fh CTSL1 inh)
CC(C)C[C@H](NC(=O)c1[nH]cnc1C(=O)N[C@@H](C)c1ccccc1)C(=O)OCc1ccccc1	PP5 inh 12
Cc1cc(-c2nnc(SCC(=O)Nc3ccc(F)cc3F)n2N)n[nH]1	none
O=C(Nc1cccc(C(F)(F)F)c1)c1csc(-c2ccncc2)n1	none
CC(C)CC(C(=O)OCC(=O)Nc1cccc(Cl)c1)N1C(=O)C2CC=CCC2C1=O (stereo not drawn)	Fh CTSL1 inh 21.7
CCc1cc2c(SCC(=O)N3CCCC3=O)ncnc2s1	none (no result: T cruzi inh, p-CIP stab down, Fh CTSL1 inh)
CC1Sc2ccc(S(=O)(=O)N3CCC(C(=O)Nc4ccc(Cl)cc4)CC3)cc2NC1=O (stereo not drawn)	none
Cc1ccc(/C(C#N)=C\c2ccc(N3CCOCC3)o2)cc1	T cruzi inh 57.8
CCC(=O)N(CCC(c1ccco1)C(C)C)Cc1ccccc1 (stereo not drawn)	Fh CTSL1 inh 30 (no result: GASC-1 inh, T cruzi inh)
CC(C)(C)c1ccc(NC(=O)Cn2cnc3cc([N+](=O)[O-])ccc3c2=O)cc1	T cruzi inh 71.5
CC(C)(C)OC(=O)N[C@@H](Cc1ccccc1)c1nnc(SCC(=O)O)o1	Fh CTSL1 inh 29
Nc1ccc2c(c1)[nH]c(=O)c1ccccc12	Cardio protect 67.9 (no result: GASC-1 inh, T cruzi inh, PP5 inh, p-CIP stab down, Fh CTSL1 inh)
